Activity calls are given as the source filed them. No cut-off for these calls is given here.
What was measured:
[1] = test system: Plasmodium berghei; test: Anti-plasmodial activity against Plasmodium berghei ANKA infected in mouse assessed as suppression in blood parasitemia level at 0.048 mmol/kg/day, po administered as single dose at 24 hrs time interval from day 1 to day 3 and measured 96 hrs post infection by Giemsa staining based microscopic method relative to control; assay type: functional
How it was run: (§1)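 Swiss albino mice, five per group, were infected i.v. on day 0 with 0.2 ml of 2 x 10^7 P. berghei ANKA parasitized erythrocytes. Oral dosing at 0.048 mmol/kg/day began 2 h later and repeated daily on days 1-3. The vehicle was 7% Tween and 3% ethanol in water. Giemsa smears were read on day 4 (5 fields of ~100 RBC). Suppression was taken against vehicle controls, and survival was tracked per mouse.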

[2] = test system: Plasmodium berghei; test: Anti-plasmodial activity against Plasmodium berghei ANKA infected in mouse assessed as mean survival time at 0.048 mmol/kg/day, po administered as single dose at 24 hrs time interval from day 1 to day 3 and measured 96 hrs post infection (reference value: 4.33 +/- 0.7 day); assay type: functional
[3] = test system: PBMC; test: Cytotoxicity against human PBMC assessed as reduction in cell viability at 25 ug/ml after 30 mins by Neutral red dye-based phase-contrast inverted microscopic analysis relative to control; conditions: 0.5 h
How it was run: (§2)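 PBMC were isolated from a healthy donor by Ficoll-Hypaque density-gradient centrifugation and exposed to a range of test concentrations. Viability was scored by neutral red uptake, with retained dye taken as proportional to viable cells with intact membranes.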

[4] = test system: Erythrocyte; test: Antihemolytic activity in RBC (unknown origin) relative to control
[5] = test system: PBMC; test: Cytotoxicity against human PBMC assessed as reduction in cell viability at 6.25 ug/ml after 30 mins by Neutral red dye-based phase-contrast inverted microscopic analysis relative to control; conditions: 0.5 h; how it was run: as §2
[6] = test system: Erythrocyte; test: Antiinflammatory activity in RBC (unknown origin) at 40 ug/ml relative to control
[7] = test system: Erythrocyte; test: Antiinflammatory activity in RBC (unknown origin) relative to control
[8] = test system: Erythrocyte; test: Antihemolytic activity in RBC (unknown origin); assay type: functional
[9] = Acute toxicity in mouse assessed as mouse death at 150 mg/kg, po after 3 days; assay type: organism-based; conditions: in vivo, 72 h
How it was run: (§3)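 Male mice, 25-30 g, six per group, fasted overnight and weighed before dosing. Compounds given as suspensions in aqueous 1% gum acacia. Five dose groups per compound. Toxicity signs, body-weight change and deaths recorded over 3 days after administration.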

[10] = test system: PBMC; test: Cytotoxicity against human PBMC assessed as reduction in cell viability at 100 ug/ml after 30 mins by Neutral red dye-based phase-contrast inverted microscopic analysis relative to control; conditions: 0.5 h; how it was run: as §2
[11] = test system: Plasmodium falciparum; test: Anti-plasmodial activity against chloroquine resistant Plasmodium falciparum RKL9 infected in human erythrocytes after 24 hrs by Giemsa staining-based method; assay type: functional, organism-based; conditions: RKL9, 24 h
How it was run: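 Chloroquine-resistant RKL9 kept in continuous culture (Trager-Jensen). Parasitaemia adjusted to 1-1.5% with fresh human B(+) RBC in RPMI 1640 with 10% AB(+) serum. Two-fold serial dilutions from ethanol stock, duplicate wells, 37°C for 24 h. Giemsa smears scored as schizonts per 100 asexual parasites. Schizont maturation inhibition = 1 − Nt/Nc x 100; IC50 derived.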

[12] = test system: PBMC; test: Cytotoxicity against human PBMC assessed as reduction in cell viability after 30 mins by Neutral red dye-based phase-contrast inverted microscopic analysis; conditions: 0.5 h; how it was run: as §2
[13] = Acute toxicity in mouse up to 150 mg/kg, po after 3 days; assay type: organism-based; conditions: in vivo, 72 h; how it was run: as §3
[14] = test system: Plasmodium berghei; test: Anti-plasmodial activity against Plasmodium berghei ANKA infected in mouse assessed as increase in mean survival time at 0.048 mmol/kg/day, po administered as single dose at 24 hrs time interval from day 1 to day 3 and measured 96 hrs post infection; assay type: functional, organism-based; how it was run: as §1
[15] = test system: Erythrocyte; test: Antiinflammatory activity in RBC (unknown origin) at 20 ug/ml relative to control
[16] = Acute toxicity in mouse assessed as effect on body weight at 150 mg/kg, po after 3 days; assay type: organism-based; conditions: in vivo, 72 h; how it was run: as §3
[17] = test system: Erythrocyte; test: Antiinflammatory activity in RBC (unknown origin); assay type: functional
[18] = test system: Erythrocyte; test: Antihemolytic activity in RBC (unknown origin) at 20 ug/ml relative to control
[19] = test system: Erythrocyte; test: Antihemolytic activity in RBC (unknown origin) at 40 ug/ml relative to control
[20] = test system: Plasmodium falciparum; test: Potency index, ratio of chloroquine phosphate IC50 to compound IC50 for anti-plasmodial activity against chloroquine resistant Plasmodium falciparum RKL9 infected in human erythrocytes; assay type: functional
[21] = Selectivity ratio of IC50 for human PBMC to IC50 for chloroquine resistant Plasmodium falciparum RKL9; assay type: toxicity; conditions: read-out: Ratio IC50
[22] = Selectivity ratio of IC50 for antiinflammatory activity in RBC (unknown origin) to IC50 for chloroquine resistant Plasmodium falciparum RKL9; assay type: functional
[23] = Selectivity ratio of IC50 for antihemolytic activity in RBC (unknown origin) to IC50 for chloroquine resistant Plasmodium falciparum RKL9; assay type: functional

COc1ccc(-c2nn(-c3ccccc3)cc2C(=O)N/N=C/c2ccncc2)cc1
Activity [1]: 79.31%
MST [2]: 8.83 days

C=CCn1c(-c2ccccc2)cs/c1=N/NC(=O)c1cn(-c2ccccc2)nc1-c1ccc(OC)cc1
Activity [1]: 71.26%
MST [2]: 7.33 days

C=CCn1c(-c2ccc(Br)cc2)cs/c1=N/NC(=O)c1cn(-c2ccccc2)nc1-c1ccc(OC)cc1
Activity [3]: 16.05%
IC50 [4]: 79.5 µM
Activity [5]: 8.46%
Activity [6]: 80.34%
IC50 [7]: 13.7 µM
Activity [8]: 16%
Activity [1]: 90.8%
Activity [9]: Non-Toxic
Activity [10]: 39.93%
IC50 [11]: 0.0319 µM
IC50 [12]: 222 µM
Activity [13]: Non-Toxic
Activity [14]: Active
Activity [15]: 57.79%
Activity [16]: Non-Toxic
Activity [17]: 35.23%
Activity [18]: 59%
Activity [19]: 68%

COc1ccc(-c2nn(-c3ccccc3)cc2C(=O)N/N=C2/SCC(=O)N2c2ccccc2)cc1
Activity [1]: 82.75%
MST [2]: 12.83 days

COc1ccc(-c2nn(-c3ccccc3)cc2-c2n[nH]c(=S)n2-c2ccccc2)cc1
Activity [1]: 73.56%
MST [2]: 7.66 days

COc1ccc(-c2nn(-c3ccccc3)cc2C(=O)N/N=C/c2ccccc2)cc1
Activity [1]: 85.05%
MST [2]: 9.33 days

CCc1nc(N)nc(N)c1-c1ccc(Cl)cc1 [PYRIMETHAMINE]
Activity [1]: 100%
IC50 [11]: 0.0125 µM
Activity [14]: Active

COc1ccc(-c2nn(-c3ccccc3)cc2C(=O)NNC=O)cc1
Activity [1]: 70.11%
MST [2]: 6.66 days

COc1ccc(-c2nn(-c3ccccc3)cc2C(=O)N/N=C/c2ccc(F)cc2)cc1
Activity [1]: 67.81%
MST [2]: 10.5 days

COc1ccc(-c2nn(-c3ccccc3)cc2C(=O)NNC(=S)Nc2ccccc2)cc1
Activity [1]: 73.56%
MST [2]: 6.66 days

COc1ccc(-c2nn(-c3ccccc3)cc2C(=O)N/N=c2/scc(-c3ccc(Br)cc3)n2-c2ccccc2)cc1
Activity [1]: 81.6%
MST [2]: 11.66 days

C=CCNC(=S)NNC(=O)c1cn(-c2ccccc2)nc1-c1ccc(OC)cc1
Activity [1]: 70.11%
MST [2]: 6.66 days

COc1ccc(-c2nn(-c3ccccc3)cc2C(=O)N/N=C/c2cccc(O)c2)cc1
Activity [3]: 54.42%
IC50 [4]: 133 µM
Activity [5]: -19.18%
Activity [6]: 59.58%
IC50 [7]: 16 µM
Activity [8]: 32%
Activity [1]: 97.7%
Activity [9]: Non-Toxic
Activity [10]: 12.78%
Ratio IC50 [20]: 13
IC50 [11]: 0.0142 µM
IC50 [12]: 1000 µM
Activity [13]: Non-Toxic
Activity [14]: Active
Activity [15]: 54.31%
Activity [16]: Non-Toxic
selectivity ratio [21]: 70000
Activity [17]: 49.03%
Activity [18]: 40%
Activity [19]: 44%

COc1ccc(-c2nn(-c3ccccc3)cc2C(=O)N/N=C/c2cccs2)cc1
Activity [1]: 86.2%
MST [2]: 11.5 days

C=CCn1c(-c2cn(-c3ccccc3)nc2-c2ccc(OC)cc2)n[nH]c1=S
Activity [1]: 63.21%
MST [2]: 5.5 days

COc1ccc(-c2nn(-c3ccccc3)cc2C(=O)NNC(C)=O)cc1
Activity [1]: 63.21%
MST [2]: 6.66 days

COc1ccc(-c2nn(-c3ccccc3)cc2C(=O)N/N=c2/scc(-c3ccccc3)n2-c2ccccc2)cc1
Activity [3]: -1.63%
IC50 [4]: 138 µM
Activity [5]: -6.2%
Activity [6]: 106.28%
IC50 [7]: 3.49 µM
Activity [8]: 41%
Activity [1]: 97.7%
Activity [9]: Non-Toxic
Activity [10]: 48.27%
Ratio IC50 [22]: 71
IC50 [11]: 0.0492 µM
IC50 [12]: 190 µM
Activity [13]: Non-Toxic
Activity [14]: Active
Activity [15]: 81.19%
Activity [16]: Non-Toxic
Activity [17]: 56.11%
Activity [18]: 79%
Activity [19]: 99.8%

C=CCN1C(=O)CS/C1=N/NC(=O)c1cn(-c2ccccc2)nc1-c1ccc(OC)cc1
Activity [1]: 79.31%
MST [2]: 11.33 days

CCN(CC)CCCC(C)Nc1ccnc2cc(Cl)ccc12.O=P(O)(O)O.O=P(O)(O)O (stereo not given) [CHLOROQUINE PHOSPHATE]
Activity [1]: 100%
MST [2]: 12.22 days

COc1ccc(-c2nn(-c3ccccc3)cc2C(=O)N/N=C/c2cc(OC)c(OC)c(OC)c2)cc1
Activity [3]: 60%
IC50 [4]: 121 µM
Activity [5]: 43%
Activity [6]: 5.34%
IC50 [7]: 52.5 µM
Activity [8]: 41%
Activity [1]: 93.1%
Activity [9]: Non-Toxic
Ratio IC50 [23]: 1700
Activity [10]: 77.93%
IC50 [11]: 0.0398 µM
IC50 [12]: 31.2 µM
Activity [13]: Non-Toxic
Activity [14]: Active
Activity [15]: 17.52%
Activity [16]: Non-Toxic
selectivity ratio [21]: 783
Activity [17]: 29.69%
Activity [18]: 85%
Activity [19]: 97.8%
